Experimental data: ChEMBL document CHEMBL1641595, “Molecular modeling based approach, synthesis and in vitro assay to new indole inhibitors of hepatitis C NS3/4A serine protease” (Bioorg Med Chem, 2011)
≈ marks a conversion by molar mass, not a printed value.

Test system: Hepacivirus hominis
Assay: Inhibition of HCV NS3/4A protease at 10 ug/ml after 30 mins
Procedure, shortened: (§1)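 Recombinant HCV NS3/4A protease, freshly diluted to 0.5 µg/mL, was combined with test compound in DMSO. The reaction was started with FRET peptide substrate Ac-Asp-Glu-Asp(EDANS)-Glu-Glu-Abu-ψ-[COO]Ala-Ser-Lys(DABCYL)-NH2, diluted 100-fold from a DMSO stock. After 30 min at room temperature (28 °C), fluorescence was read at […]. % inhibition = 100×(Fvehicle−Fsample)/Fvehicle, with both values corrected by subtracting the substrate control.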

SMILES	inhibition
O=C(COc1ccc(/C=C/C(=O)c2c[nH]c3ccccc23)cc1)N[C@@H](Cc1c[nH]cn1)C(=O)O	36.4%
O=C(COc1ccc(/C=C/C(=O)c2c[nH]c3ccccc23)cc1)N[C@@H](Cc1ccccc1)C(=O)O	53.7%
O=C(COc1ccc(/C=C/C(=O)c2c[nH]c3ccccc23)cc1)N[C@@H](Cc1ccc(O)cc1)C(=O)O	49.5%
O=C(COc1ccc(/C=C/C(=O)c2c[nH]c3ccccc23)cc1)N[C@@H](Cc1c[nH]c2ccccc12)C(=O)O	44.5%
O=C(COc1ccc(/C=C/C(=O)c2c[nH]c3ccccc23)cc1)Nc1ncncc1C(=O)O	22.4%
O=C(COc1ccc(/C=C/C(=O)c2c[nH]c3ccccc23)cc1)Nc1ccc(C(=O)c2ccccc2C(=O)O)cc1	40.1%

Test system: Hepacivirus hominis
Assay: Inhibition of HCV NS3/4A protease at 100 ug/ml after 30 mins
Procedure, shortened: as §1

SMILES	inhibition
O=C(COc1ccc(/C=C/C(=O)c2c[nH]c3ccccc23)cc1)N[C@@H](Cc1c[nH]cn1)C(=O)O	78.7%
O=C(COc1ccc(/C=C/C(=O)c2c[nH]c3ccccc23)cc1)N[C@@H](Cc1ccccc1)C(=O)O	84.7%
O=C(COc1ccc(/C=C/C(=O)c2c[nH]c3ccccc23)cc1)N[C@@H](Cc1ccc(O)cc1)C(=O)O	83.9%
O=C(O)COc1ccc(/C=C/C(=O)c2c[nH]c3ccccc23)cc1	51.8%
O=C(COc1ccc(/C=C/C(=O)c2c[nH]c3ccccc23)cc1)N[C@@H](Cc1c[nH]c2ccccc12)C(=O)O	82.9%
N#Cc1cncnc1NC(=O)COc1ccc(/C=C/C(=O)c2c[nH]c3ccccc23)cc1	58.4%
O=C(COc1ccc(/C=C/C(=O)c2c[nH]c3ccccc23)cc1)Nc1ncncc1C(=O)O	73.7%
O=C(COc1ccc(/C=C/C(=O)c2c[nH]c3ccccc23)cc1)Nc1ccc(C(=O)c2ccccc2C(=O)O)cc1	80.9%

Test system: not listed separately
Assay: Inhibition of HCV NS3/4A protease after 30 mins
Parameters: species or system Hepacivirus hominis
Procedure, shortened: as §1

SMILES	IC50
O=C(COc1ccc(/C=C/C(=O)c2c[nH]c3ccccc23)cc1)N[C@@H](Cc1c[nH]cn1)C(=O)O	21 µg/mL (≈ 45.8 µM)
CC(=O)OCCC/C(=C1/SC(=S)N(CC(=O)O)C1=O)c1ccc(Br)cc1	6.4 µg/mL (≈ 14 µM)
O=C(COc1ccc(/C=C/C(=O)c2c[nH]c3ccccc23)cc1)N[C@@H](Cc1ccccc1)C(=O)O	9 µg/mL (≈ 19.2 µM)
O=C(COc1ccc(/C=C/C(=O)c2c[nH]c3ccccc23)cc1)N[C@@H](Cc1ccc(O)cc1)C(=O)O	12 µg/mL (≈ 24.8 µM)
CC(C)C[C@H](NC(=O)C1(Cc2ccsc2C(=O)O)Cc2ccccc2N1)C(=O)NC(CC(F)F)C(=O)C(=O)O (some centres not stated)	0.4 µg/mL (≈ 0.707 µM)
O=C(O)COc1ccc(/C=C/C(=O)c2c[nH]c3ccccc23)cc1	> 100 µg/mL
O=C(COc1ccc(/C=C/C(=O)c2c[nH]c3ccccc23)cc1)N[C@@H](Cc1c[nH]c2ccccc12)C(=O)O	19 µg/mL (≈ 37.4 µM)
N#Cc1cncnc1NC(=O)COc1ccc(/C=C/C(=O)c2c[nH]c3ccccc23)cc1	> 100 µg/mL
O=C(COc1ccc(/C=C/C(=O)c2c[nH]c3ccccc23)cc1)Nc1ncncc1C(=O)O	29 µg/mL (≈ 65.5 µM)
O=C(COc1ccc(/C=C/C(=O)c2c[nH]c3ccccc23)cc1)Nc1ccc(C(=O)c2ccccc2C(=O)O)cc1	19 µg/mL (≈ 34.9 µM)

Test system: Hepacivirus hominis
Assay: Inhibition of HCV NS3/4A protease at 50 ug/ml after 30 mins
Procedure, shortened: as §1

SMILES	inhibition
O=C(COc1ccc(/C=C/C(=O)c2c[nH]c3ccccc23)cc1)N[C@@H](Cc1c[nH]cn1)C(=O)O	48.5%
O=C(COc1ccc(/C=C/C(=O)c2c[nH]c3ccccc23)cc1)N[C@@H](Cc1ccccc1)C(=O)O	82.4%
O=C(COc1ccc(/C=C/C(=O)c2c[nH]c3ccccc23)cc1)N[C@@H](Cc1ccc(O)cc1)C(=O)O	81.2%
O=C(O)COc1ccc(/C=C/C(=O)c2c[nH]c3ccccc23)cc1	22.9%
O=C(COc1ccc(/C=C/C(=O)c2c[nH]c3ccccc23)cc1)N[C@@H](Cc1c[nH]c2ccccc12)C(=O)O	67.2%
N#Cc1cncnc1NC(=O)COc1ccc(/C=C/C(=O)c2c[nH]c3ccccc23)cc1	29.4%
O=C(COc1ccc(/C=C/C(=O)c2c[nH]c3ccccc23)cc1)Nc1ncncc1C(=O)O	57.2%
O=C(COc1ccc(/C=C/C(=O)c2c[nH]c3ccccc23)cc1)Nc1ccc(C(=O)c2ccccc2C(=O)O)cc1	72%
